Calls of active or inactive are those of the source. The rule behind the calls is not given here. Bounds are passed on as bounds.

One assay concerns SW480. The experiment in a line: Anticancer activity against human SW480 cells transfected with scrambled siRNA assessed as inhibition of cell viability 5 uM measured after 24 hrs by alamar blue assay.
Conditions: not given
The class given is functional, cell-based. In a few lines:
(§1)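 SW480 seeded overnight, transfected with 50 nM human GPR120 27mer siRNA duplex or universal scrambled siRNA duplex (siTran 2.0). Harvested 24 h post-transfection, then exposed to 5 μM, 24 h. Viability read by alamar blue (6%, 3 h, ex 560/em 590 nm). Five replicates, mean ± SE; two-way ANOVA with Tukey test.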
A general note: Alamar Blue is a resazurin reagent that responds to reducing activity.
For the compound `COc1ccc(-n2c(SCC(=O)c3ccc(Cl)cc3)nc3c(c2=O)C2(CCCC2)Cc2ccccc2-3)cc1`, the outcome was Active.
Still for that read-out and setting: the same measure for `O=C(CSc1nc2c(c(=O)n1-c1ccccc1)C1(CCCC1)Cc1ccccc1-2)c1ccc(Cl)cc1`: “Active”.

The next assay has as its system SW480. The experiment in a line: Anticancer activity against human SW480 cells transfected with GPR120 siRNA assessed as inhibition of cell viability 5 uM measured after 24 hrs by alamar blue assay.
Conditions: not given
The class given is functional, cell-based. Put shortly:
as §1
As to `COc1ccc(-n2c(SCC(=O)c3ccc(Cl)cc3)nc3c(c2=O)C2(CCCC2)Cc2ccccc2-3)cc1`, the result was Active.
On the same count and under the same terms, the same measure for `O=C(CSc1nc2c(c(=O)n1-c1ccccc1)C1(CCCC1)Cc1ccccc1-2)c1ccc(Cl)cc1`: “inactive”.

In the next assay the test system is SW480. Put plainly: Anticancer activity against human SW480 cells expressing GPR120 assessed as inhibition of cell viability measured after 72 hrs by alamar blue assay. The format is functional, cell-based.
Conditions: not given
Put shortly:
(§2)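 SW480 seeded 10,000, 5,000 or 2500 cells/well for 24, 48 or 72 h exposure; 9 serial dilutions 100 to 0.39 μM in 0.5% DMSO medium, not replenished during treatment. Read by 6% alamar blue, 3 h, ex 560/em 590 nm. 50% DMSO defined 0%, 0.5% DMSO 100%; IC50 by non-linear regression. 5 replicates, three experiments.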
`O=C1c2cc(S(=O)(=O)Nc3cccc4ccccc34)ccc2-c2ccc(S(=O)(=O)Nc3cccc4ccccc34)cc21`: the outcome was Active.
Same read-out and setting: the same measure for `Cc1ccc(-n2c(SCC(=O)c3ccccc3)nc3c(c2=O)C2(CCCC2)Cc2ccccc2-3)cc1`: “Active”.

A further assay relates to SW480. Put plainly: Anticancer activity against human SW480 cells expressing GPR120 assessed as inhibition of cell viability measured after 48 hrs by alamar blue assay. The class given is functional, cell-based. The settings on record: SW480, 48 h. Put shortly: as §2
In general, IC50 refers to the midpoint of a concentration-inhibition curve. Take `O=C1c2cc(S(=O)(=O)Nc3cccc4ccccc34)ccc2-c2ccc(S(=O)(=O)Nc3cccc4ccccc34)cc21`: the IC50 was 50 µM.
On to `Cc1ccc(-n2c(SCC(=O)c3ccccc3)nc3c(c2=O)C2(CCCC2)Cc2ccccc2-3)cc1`, for which the IC50 was found to be 50 µM.

Another assay concerns SW480. Put plainly: Anticancer activity against human SW480 cells expressing GPR120 assessed as inhibition of cell viability measured after 24 hrs by alamar blue assay. Particulars: SW480, 24 h. The format is functional, cell-based. Put shortly: as §2
As to `O=C(CSc1nc2c(c(=O)n1C1CCCC1)C1(CCCC1)Cc1ccccc1-2)c1ccc(Cl)cc1`, the IC50 is 24.3 µM.
On the same count and under the same terms, the same measure for `O=C(CSc1nc2c(c(=O)n1CCc1ccccc1)C1(CCCC1)Cc1ccccc1-2)c1ccc(Cl)cc1`: 68.9 µM; for `COc1ccc(-n2c(SCC(=O)c3ccc(Cl)cc3)nc3c(c2=O)C2(CCCC2)Cc2ccccc2-3)cc1`: 6.79 µM.
With `O=C1c2cc(S(=O)(=O)Nc3cccc4ccccc34)ccc2-c2ccc(S(=O)(=O)Nc3cccc4ccccc34)cc21`, the IC50 is 26.6 µM.
As to `Cn1c(SCC(=O)c2ccc(Cl)cc2)nc2c(c1=O)C1(CCCC1)Cc1ccccc1-2`, the IC50 worked out at 22.9 µM.
The same measure, in the same setting: the same measure for `Cc1ccc(-n2c(SCC(=O)c3ccc(Br)cc3)nc3c(c2=O)C2(CCCC2)Cc2ccccc2-3)cc1`: 25.5 µM; for `O=C(CSc1nc2c(c(=O)n1-c1ccccc1)C1(CCCC1)Cc1ccccc1-2)c1ccc(Cl)cc1`: 5.89 µM.
On the same count and under the same terms, the same measure for `Cc1ccc(-n2c(SCC(=O)c3ccccc3)nc3c(c2=O)C2(CCCC2)Cc2ccccc2-3)cc1`: 23.2 µM.

The test system of the next assay is SW480. The experiment in a line: Anticancer activity against human SW480 cells expressing GPR120 assessed as inhibition of cell viability at 100 uM measured after 72 hrs by alamar blue assay relative to control. The class given is functional.
Conditions: not given
In a few lines: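 SW480 in RPMI1640 + 10% FBS, 37 °C, 5% CO2; seeded 2500 cells/well, exposed 72 h to 100, 10, 1 μM in 0.5% DMSO medium. Medium then replaced by 6% alamar blue, 3 h, fluorescence ex 560/em 590 nm. Six replicates, mean ± SE; viability set relative to vehicle (0.5% DMSO) control.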
The inhibition is how much of the control response was suppressed. Consider `O=C1c2cc(S(=O)(=O)Nc3cccc4ccccc34)ccc2-c2ccc(S(=O)(=O)Nc3cccc4ccccc34)cc21`, for which the inhibition at 100 µM was more than 90%.
Turning to `Cc1ccc(-n2c(SCC(=O)c3ccccc3)nc3c(c2=O)C2(CCCC2)Cc2ccccc2-3)cc1`, the inhibition at 100 µM was more than 90%.
